The source of these data is the array DNA melting data of Ke et al. (doi:10.1101/2024.01.08.574731).

A short description of data set [1]: melting temperature; fluorescence melt of hairpins on a sequencing array, two-state fit, raised by 9.35 °C to match UV melts. To be noted: sodium 0.088 M. The essentials:
(§1)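 Folding enthalpy and melting temperature were estimated with bootstrapped two-state fits and combined across four replicates by inverse-variance weighting, with fitted temperatures raised by 9.35 °C to match UV melts. The data were Cy3 fluorescence of library hairpins, with annealed Cy3 and quencher oligos, on a sequenced MiSeq flow cell in 50 mM Na-HEPES pH 8.0, 25 mM NaCl, imaged in 2.5 °C steps up to 60 °C and normalised to pre-quench Cy3 and control constructs.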

A short description of data set [2]: folding enthalpy; higher = less favourable; fluorescence melt of hairpins on a sequencing array, two-state fit. To be noted: sodium 0.088 M. The essentials:
as §1

On to GCGAGTGGAAACGTTCGC ((((..(....)..)))), for which the Tm in data set [1] is 45.5 °C. Moreover, the folding enthalpy in data set [2] was -24.6 kcal/mol.
For GGTGATGCGAAAGCAACC (((..(((....)))))) the same measures were 36.9 °C and -13.7 kcal/mol.
For GATCTGTTCCCAGATC ((((((....)))))), the Tm in data set [1] amounted to 48.6 °C. The folding enthalpy in data set [2] is -33.7 kcal/mol.
For GATCAGCTGCCTGATC ((((((....)))))) the same measures were 50.5 °C and -27.5 kcal/mol.
Take GGAACGGCGAAAGCCTCC (((..(((....)))))): the Tm in data set [1] was found to be 31.6 °C. Besides, in data set [2], the folding enthalpy is -10.3 kcal/mol.
In the case of GATCACGTGTGTGATC ((((((....)))))), the Tm in data set [1] is 58.9 °C. The folding enthalpy in data set [2] was -37.3 kcal/mol.
GTCATCCGAAAGGAGAC (((.(((....)))))): the Tm in data set [1] was determined as 45.2 °C. In addition, in data set [2], the folding enthalpy was -20.1 kcal/mol.
As to GTCGACTCGAAAGAGGAC (((..(((....)))))), the Tm in data set [1] came out at 35.6 °C. The folding enthalpy in data set [2] was -16.9 kcal/mol.
Regarding GCTCGTCCGAAAGGAAGC (((..(((....)))))), in data set [1], the Tm worked out at 36.6 °C. In addition, the folding enthalpy in data set [2] is -8.41 kcal/mol.
On the same counts, the results for GACGTGGGAAACTACGTC (((((.(....).))))) are 52.5 °C and -38.4 kcal/mol.
In the case of GCCTTGCGAAAGCAGTGC ((..(((....)))..)), the Tm in data set [1] was determined as 45.1 °C. Moreover, the folding enthalpy in data set [2] is -11.6 kcal/mol.
Take GCGGAGCGAAAGCACTGC ((.(.((....)).).)): the Tm in data set [1] amounted to 50 °C. In data set [2], the folding enthalpy is -12.7 kcal/mol.
As for GCGGACGGAAACATCCGC (((((.(....).))))), in data set [1], the Tm stood at 52.9 °C. Besides, the folding enthalpy in data set [2] is -39.2 kcal/mol.
For the sequence GTCCAGGGAAACTTGGAC (((((.(....).))))), in data set [1], the Tm came out at 48.2 °C. In addition, the folding enthalpy in data set [2] was -22.3 kcal/mol.
On to GTGGGTGGAAACACTCAC (((.(((....))).))), for which, in data set [1], the Tm stood at 52.1 °C. Further, the folding enthalpy in data set [2] is -37.2 kcal/mol.
As for GCCTGGCCGAAAGGCGGC (((..(((....)))))), the Tm in data set [1] worked out at 65.3 °C. In addition, the folding enthalpy in data set [2] was -18.4 kcal/mol.
For GAGGATGGAAACATCCTC (((((((....))))))) the same measures were 61.3 °C and -49.6 kcal/mol.
With GCGGCGGGAAACCACCGC ((((.((....)).)))), the Tm in data set [1] turned out to be 60.3 °C. Further, the folding enthalpy in data set [2] was -41.7 kcal/mol.
With GATCCTCTTAAGGATC ((((((....)))))), the Tm in data set [1] was 52.9 °C. Besides, the folding enthalpy in data set [2] was -42.5 kcal/mol.
GGTAACGAAAGTTAACC ((((((....))).))): in data set [1], the Tm is 45.3 °C. In addition, the folding enthalpy in data set [2] was -18.2 kcal/mol.
In the case of GTAAGCGAAAGCTTGTAC ((((((....)))..))), the Tm in data set [1] is 32.3 °C. For the same sequence, in data set [2], the folding enthalpy was -11.7 kcal/mol.
For GTAGAGGAAACTCTAC ((((((....)))))) the same measures were 49.1 °C and -25.3 kcal/mol.
GGTTAGCCGAAAGGCACC (((..(((....)))))): in data set [1], the Tm was 41.2 °C. For the same sequence, the folding enthalpy in data set [2] was -13.5 kcal/mol.
Turning to GATCGGCCGTCCGATC ((((((....)))))), the Tm in data set [1] was 58.3 °C. The folding enthalpy in data set [2] is -39.7 kcal/mol.
In the case of GGAATAGGAAACTATTTC (.(((((....))))).), the Tm in data set [1] came out at 30.6 °C. Moreover, the folding enthalpy in data set [2] was -29.1 kcal/mol.
On the same counts, the results for GCTACGCGAAAGCAAAGC (((..((....))..))) are 44.1 °C and -13.2 kcal/mol.
Regarding GTCCGCGAAAGCGGAGAC ((((((....)))..))), the Tm in data set [1] came out at 56.8 °C. Also, the folding enthalpy in data set [2] was -7 kcal/mol.
As to CGTACGGAAACGTGACG ((((((....))).))), the Tm in data set [1] is 41.1 °C. Also, the folding enthalpy in data set [2] was -25.9 kcal/mol.
GATCTCATTAGAGATC ((((((....)))))): the Tm in data set [1] was determined as 57.1 °C. Besides, the folding enthalpy in data set [2] is -35 kcal/mol.
For GAGCTCGGAAACGAACTC (((.(((....))).))) the same measures were 44.9 °C and -28.6 kcal/mol.
